# The list is not random: actives were taken first. Their share in the collection is about 1.6%.
# PKA-R2B act = activators of PKA-R2B holoenzyme, primary screen, biochemical, fluorescence polarization, Cy5-IP20, human | cAMP-dependent protein kinase catalytic subunit beta (Homo sapiens) + cAMP-dependent … | PKA-R2B holoenzyme dissociation; R2B truncated from residue 108, S112A mutant; 0% DMSO only, 100% 113 µM cGMP | activation, % at 11.4 µM | 340,000 tested, 0.079% active;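 active = activation above a cutoff set at the mean over all compounds plus 3 SD, cut at about 18% in these data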;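 also: higher means more holoenzyme dissociation and a rise in polarization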
# HNF4A DNA FP = change in binding of human HNF4A to DNA, primary screen, biochemical, fluorescence polarization, FITC-DNA | Hepatocyte nuclear factor 4-alpha (Homo sapiens), P41235 | 1 h | activity change, % at 10 µM | 360,000 tested, 0.3% active | AID 1224865, 2016; in the data active = activity change above about 30%, passing the limit was not always enough
# Rpn11 block = Rpn11 (PSMD14) deubiquitinase inhibitors, primary screen, biochemical, fluorescence polarization, uHTS | 26S proteasome non-ATPase regulatory subunit 14 (Homo sapiens), O00487 | human 26S proteasome, Ub4-pepOG fluorescence polarization; 20S core pre-blocked with epoxomicin | calls only at 20 µM | 360,000 tested, 0.59% active | AID 588493, 2011;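 active = inhibition at 20 µM, scaled to each plate's controls, above about 33%, limit read from the data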
# Target sequence (O00487 whole entry, looked up): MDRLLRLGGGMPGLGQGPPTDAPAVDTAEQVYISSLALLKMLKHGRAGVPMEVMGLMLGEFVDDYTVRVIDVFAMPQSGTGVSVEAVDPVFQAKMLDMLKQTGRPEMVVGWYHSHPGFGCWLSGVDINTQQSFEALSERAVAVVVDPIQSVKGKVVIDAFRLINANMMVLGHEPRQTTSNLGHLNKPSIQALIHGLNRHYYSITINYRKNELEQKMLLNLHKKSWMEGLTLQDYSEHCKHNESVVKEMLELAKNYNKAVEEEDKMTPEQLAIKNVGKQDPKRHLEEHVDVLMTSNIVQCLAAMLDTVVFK
# CSN deneddyl inh = inhibitors of CSN-mediated cullin deneddylation, primary screen, biochemical, fluorescence polarization, uHTS; COP9 signalosome complex subunit 5 (Homo sapiens), Q92905; Purified CSN, SCF-Nedd8-OG deneddylation; inhibition, % at 12.5 µM; 360,000 tested, 0.38% active; AID 651999, 2013;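 active = pattern-corrected inhibition above about 35%, with an unprinted fluorescence ratio check between 0.5 and 1.5, limit read from the data, passing the limit was not always enough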
# Target sequence (Q92905 whole entry, looked up, one chain of several): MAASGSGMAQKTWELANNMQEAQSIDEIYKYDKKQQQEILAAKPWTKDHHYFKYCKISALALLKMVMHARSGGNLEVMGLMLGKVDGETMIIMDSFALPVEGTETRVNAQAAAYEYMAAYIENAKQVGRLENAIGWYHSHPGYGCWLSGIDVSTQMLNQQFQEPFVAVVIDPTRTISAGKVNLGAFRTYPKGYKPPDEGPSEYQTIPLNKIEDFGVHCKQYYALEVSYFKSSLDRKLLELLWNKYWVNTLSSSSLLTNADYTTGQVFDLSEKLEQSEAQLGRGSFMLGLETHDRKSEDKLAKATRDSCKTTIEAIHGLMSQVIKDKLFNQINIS
#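 test system = HEK293T-derived human Csn5 enzyme | amount = 0.24 nM Csn5 enzyme, final concentration | medium = Tris/NaCl/DTT buffer, pH 7.5 | schedule = 90 min reaction at room temperature | signal = FP | evaluation = inhibition of Csn5 cleavage, % | compound dosing = single dose of 12.5 µM compound with 0.25% DMSO | probe or stimulus = 10 nM SCFSkp2-Nedd8OG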
# TPT1 inhibitor = Candida albicans TPT1 enzyme inhibitors, primary screen, biochemical, fluorescence polarization | tRNA 2'-phosphotransferase TPT1 (Candida albicans SC5314) | recombinant caTPT1, FP RNA substrate dephosphorylation | inhibition, % at 5 µM | 300,000 tested, 0.81% active | AID 1962, 2009;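 active = inhibition above the mean of all tested compounds plus 3 SD, set per screening campaign, cut at about 24% in these data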
# PKA-R1A act = activators of PKA-R1A holoenzyme, primary screen, biochemical, fluorescence polarization, Cy5-IP20, bovine R1A, mouse PKAc | cAMP-dependent protein kinase type I-alpha regulatory subunit (Bos taurus) + … | PKA-R1A dissociation; scaled: DMSO 0%, 113 µM cGMP 100% | activation, % at 11.4 µM | 340,000 tested, 0.083% active | AID 504707, 2011;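 active = percent activation above the mean of all tested compounds plus 3 SD, cut at about 19% in these data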;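 also: higher means more PKAc released from R1A so a rise in polarization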
# Rpn11 inh conf = Rpn11 (PSMD14) deubiquitinase inhibitors, confirmation, biochemical, fluorescence polarization, single concentration | shares compounds with Rpn11 block | purified human 26S proteasome, Ub4-pepOG fluorescence polarization; proteasome pretreated with epoxomicin | inhibition, % at 20 µM | 1,900 tested, 29% active
# MMP-2 counter = MMP-2 enzyme inhibition, confirmation, counter-screen for RPN11 inhibitor project, biochemical, fluorescence, single concentration; shares compounds with Rpn11 block; recombinant MMP-2, FRET peptide cleavage fluorescence; inhibition, % at 20 µM; 1,900 tested, 4% active;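 also: human MMP-2 activated beforehand with APMA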
# Thrombin FP = bovine thrombin protease inhibition, confirmation, counter-screen for Rpn11 inhibitor project, biochemical, fluorescence polarization, single concentration; 1,900 tested, 13% active; bovine thrombin cleavage of Ub4-pepOG; inhibition, % at 20 µM; shares compounds with Rpn11 block; AID 602333, 2012;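 active = mean inhibition at least 40% at 20 µM, or signal 3 deviations below plate average, so some actives read negative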
# A number is an active result; . = inactive; / = no result shown; + = active, no number. Rule as the data show it, unless noted: active = inhibition above about 40%; inactive = the rest.
SMILES,PKA-R2B act,HNF4A DNA FP,Rpn11 block,CSN deneddyl inh,TPT1 inhibitor,PKA-R1A act,Rpn11 inh conf,MMP-2 counter,Thrombin FP
CCCS(=O)(=O)NC(=O)C1(C)CCCN(C(=O)c2ccc(SC(F)(F)F)cc2)C1 (stereo unspecified),/,.,.,.,/,/,/,/,/
FC(F)Sc1ccc(NC(=S)NC2CCC(NC(=S)Nc3ccc(SC(F)F)cc3)CC2)cc1 (stereo unspecified),.,.,+,.,.,.,.,.,.
O=C(Nc1sc2c(c1C(=O)O)CCCC2)c1cccc(Cl)c1,.,.,.,.,/,.,/,/,/
Cc1ccc(N2CSC3=C(C#N)C(c4cccs4)CC(=O)N3C2)cc1 (stereo unspecified),.,.,.,.,.,.,/,/,/
CCN(CC)S(=O)(=O)c1cc(OC)ccc1N=Nc1ccc(O)c2ncccc12,.,.,+,.,/,.,48,43,.
Cc1nn(-c2ccccc2)c(Cl)c1/C=C1\C(=O)N(C)C(=S)N1C,.,.,.,.,.,.,/,/,/
COc1cccc(C2C(C#N)=C(N)OC(C(C)(C)C)=C2C#N)c1 (stereo unspecified),.,.,.,.,.,.,/,/,/
CCOC(=O)C1=C(c2ccccc2)NC(=S)NC1C (stereo unspecified),.,.,+,.,.,.,.,.,.
N#C/C(=C\c1ccc(O)c([N+](=O)[O-])c1)c1nc2ccccc2s1,.,.,+,.,/,.,42,72,.
COc1nc(-c2ccccc2)ccc1-c1noc(-c2cccnc2)n1,.,.,+,.,.,.,.,.,.
Oc1ccc(C[C@@H]2CNC(=S)N2CCc2cc(C(F)(F)F)cc(C(F)(F)F)c2)cc1,.,.,.,.,.,.,/,/,/
CC(/C=N/NC(=O)CSc1n[nH]c(=O)[nH]c1=O)=C\c1ccccc1,.,.,.,.,.,.,/,/,/
O=C1C2C(C(=O)N1/N=C/c1cc([N+](=O)[O-])ccc1O)C1C=CC2C12CC2 (stereo unspecified),.,.,.,.,.,.,/,/,/
COc1ccc([N+](=O)[O-])cc1NC(=O)Cc1noc2ccccc12,.,.,.,.,.,.,/,/,/
O=C(CSc1nnc(-c2ccco2)o1)c1ccc([N+](=O)[O-])cc1,/,.,+,.,.,/,.,.,.
COc1ccc(Cc2c(C(C)(C)C)nc3ccc(Cl)cn23)c(C)c1,/,.,+,.,/,/,44,.,.
CC(C)NC(=O)N(C)C[C@H]1Oc2ccc(NS(=O)(=O)c3cn(C)cn3)cc2C(=O)N([C@H](C)CO)C[C@@H]1C,.,.,.,.,/,.,/,/,/
O=c1c2c3c(sc2nc2n1N=C(c1cccs1)CS2)CCCC3,.,.,+,.,.,.,.,.,.
NC(=O)c1cccc([N+](=O)[O-])c1,.,.,.,.,/,.,/,/,/
COc1ccc(OC)c(/C=N/NC(=O)CSc2cc(C)nc3c(OC)cccc23)c1,/,.,+,.,.,/,.,.,.
COc1cc(-c2nc3cc(C)ccn3c2NC2CCCCC2)ccc1-c1ccc(C(C)=O)cc1,.,.,+,.,.,.,.,.,.
Cc1ccc(N2CN(Cc3cccnc3)CNC2=S)c(C)c1,.,.,.,.,.,.,/,/,/
CC(=O)c1ccccc1NC(=O)Cn1c(=O)cnc2ccccc21,.,.,+,.,.,.,.,.,.
C#CCOCCOCCOCCNc1nc(N2CCN(C(=O)CCCCCCCCCCNC(=O)Cn3cc(CCCCCN)nn3)CC2)nc(N2CCN(C(=O)CCCCCCCCCCNC(=O)[C@@H](CCSC)n3cc(CCO)nn3)CC2)n1,.,.,+,.,.,.,.,.,.
COc1ccc2[nH]cc(CCNC(=O)c3ccccc3Cl)c2c1,.,.,+,.,.,.,.,.,.
SMILES,PKA-R2B act,HNF4A DNA FP,Rpn11 block,CSN deneddyl inh,TPT1 inhibitor,PKA-R1A act,Rpn11 inh conf,MMP-2 counter,Thrombin FP
C=CCn1cc(/C=N/NC(=O)COc2cccc3cccnc23)c2ccccc21,.,.,+,.,.,.,88,.,53
Cc1ccc2nc(-c3ccc(NC(=O)c4ccco4)cc3)[nH]c2c1,.,.,+,44,.,.,.,.,.
CCOC(=O)/C(C#N)=N/Nc1ccccc1OC,.,.,+,.,.,.,.,.,.
CN(CCCC(=O)NCCc1ccccc1)S(=O)(=O)c1ccc([N+](=O)[O-])cc1,.,.,.,.,.,.,/,/,/
CCn1c(SCC(=O)Nc2ccc3c(c2)oc2ccccc23)nnc1-c1ccc(N)cc1,.,.,.,.,.,.,/,/,/
CCn1c2ccccc2c2cc(NC(=O)c3coc(=O)c(Br)c3)ccc21,/,.,.,.,.,/,/,/,/
N#C/C(=C\c1cccnc1)c1nc2c(s1)CCCC2,.,.,.,.,.,.,/,/,/
CC(C)c1nnc(NC(=O)Cc2cccs2)s1,.,.,.,.,.,.,/,/,/
COc1ccc2c(-c3cc4ccc(OCc5ccc(F)cc5)cc4oc3=O)cc(=O)oc2c1,.,.,+,.,.,.,.,.,.
Cc1cccc(CSc2cccc3cccnc23)c1,.,.,+,.,.,.,42,.,.
Cc1sc2nc(CSc3ccc([N+](=O)[O-])c(C(F)(F)F)c3)[nH]c(=O)c2c1C,.,.,+,.,.,.,.,.,.
CC[C@@H](C)[C@H](NC(=O)Cc1c(C)c2c(cc(C)c3c(C)c(C)oc32)oc1=O)C(=O)O,.,.,.,.,/,.,/,/,/
